Measurements as given in ChEMBL document CHEMBL3399927, “Identification of novel inhibitors of Aurora A with a 3-(pyrrolopyridin-2-yl)indazole scaffold” (Bioorg Med Chem, 2015).
Active and inactive are the calls of the source. The rule behind the calls is not given here.

Legend:
[1] = target: T1, Inhibitor of nuclear factor kappa-B kinase subunit beta (Homo sapiens) (UniProt O14920); test: Inhibition of IKKbeta (unknown origin) at 1 ug/ml relative to control
T1 sequence (whole entry): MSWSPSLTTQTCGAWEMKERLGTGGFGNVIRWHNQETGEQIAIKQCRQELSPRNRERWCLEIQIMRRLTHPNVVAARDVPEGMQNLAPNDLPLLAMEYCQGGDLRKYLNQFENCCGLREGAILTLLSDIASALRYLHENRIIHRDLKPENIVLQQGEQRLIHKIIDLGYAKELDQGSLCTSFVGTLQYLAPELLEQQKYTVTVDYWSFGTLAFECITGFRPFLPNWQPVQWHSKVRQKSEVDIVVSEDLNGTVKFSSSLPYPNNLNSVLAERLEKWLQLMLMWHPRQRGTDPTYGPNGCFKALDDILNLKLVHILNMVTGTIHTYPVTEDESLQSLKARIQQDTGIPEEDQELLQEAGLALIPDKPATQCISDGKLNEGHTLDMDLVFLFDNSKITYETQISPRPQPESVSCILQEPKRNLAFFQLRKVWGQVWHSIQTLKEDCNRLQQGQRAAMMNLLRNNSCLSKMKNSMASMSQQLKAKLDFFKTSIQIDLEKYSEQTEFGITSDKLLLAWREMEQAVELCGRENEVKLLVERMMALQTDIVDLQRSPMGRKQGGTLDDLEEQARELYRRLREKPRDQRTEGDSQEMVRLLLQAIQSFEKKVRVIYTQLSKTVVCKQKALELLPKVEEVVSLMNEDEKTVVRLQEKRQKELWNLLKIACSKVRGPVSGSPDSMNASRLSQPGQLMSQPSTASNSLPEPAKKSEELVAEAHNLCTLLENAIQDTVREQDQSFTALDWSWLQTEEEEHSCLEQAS

[2] = target: Protein kinase C (PKC) (Homo sapiens) (UniProt O94806+P41743+P17252+P05129+Q05655+P05771+Q05513+Q02156+P24723+Q15139+Q04759); test: Inhibition of PKC (unknown origin) at 1 ug/ml relative to control
Procedure, shortened: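 Fixed-concentration screen at 1 µg/mL with a Z'-LYTE kinase assay kit.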

A549 = test: Antiproliferative activity against human A549 cells after 72 hrs by MTT assay; format: functional, cell-based; conditions: A549, 72 h
[3] = Cell cycle arrest in human HCT116 cells assessed as accumulation at G2/M phase after 24 hrs by FACS analysis; format: functional, cell-based; conditions: HCT-116
[4] = Antiproliferative activity against human HL60 cells after 72 hrs by MTT assay; format: functional, cell-based; conditions: HL-60, 72 h
Procedure, shortened: (§1)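 Cells grown in RPMI-1640 with heat-inactivated 10% FBS, penicillin 100 units/mL and streptomycin 100 μg/mL, at 37 °C under 20% O2, 5% CO2. Compounds dissolved in DMSO at 10.0 mg/mL (stock), then diluted. Cells were plated for 24 h, exposed to a range of concentrations for 72 h, and viability was read by MTT. IC50 is 50% absorbance inhibition versus control cells; means of three experiments.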

[5] = Cell cycle arrest in human HCT116 cells assessed as accumulation at G2/M phase at 200 nM after 24 hrs by FACS analysis; format: functional, cell-based; conditions: HCT-116
KB = test: Antiproliferative activity against human KB cells after 72 hrs by MTT assay; format: functional, cell-based; procedure, shortened: as §1
[6] = Apparent permeability across apical to basolateral side in MDCK cells by HPLC; format: ADME, cell-based, Canis lupus familiaris; conditions: dog
[7] = target: Cyclin-dependent kinase 2 (Homo sapiens) (UniProt P24941); test: Inhibition of CDK2 (unknown origin) at 1 ug/ml relative to control
[8] = target: Glycogen synthase kinase-3 beta (Homo sapiens) (UniProt P49841); test: Inhibition of GSK3beta (unknown origin) at 1 ug/ml relative to control
[9] = target: T2, Aurora kinase A (Homo sapiens) (UniProt O14965); test: Inhibition of human full length Aurora A at 1 ug/ml by Z'-LYTE assay
T2 sequence (whole entry): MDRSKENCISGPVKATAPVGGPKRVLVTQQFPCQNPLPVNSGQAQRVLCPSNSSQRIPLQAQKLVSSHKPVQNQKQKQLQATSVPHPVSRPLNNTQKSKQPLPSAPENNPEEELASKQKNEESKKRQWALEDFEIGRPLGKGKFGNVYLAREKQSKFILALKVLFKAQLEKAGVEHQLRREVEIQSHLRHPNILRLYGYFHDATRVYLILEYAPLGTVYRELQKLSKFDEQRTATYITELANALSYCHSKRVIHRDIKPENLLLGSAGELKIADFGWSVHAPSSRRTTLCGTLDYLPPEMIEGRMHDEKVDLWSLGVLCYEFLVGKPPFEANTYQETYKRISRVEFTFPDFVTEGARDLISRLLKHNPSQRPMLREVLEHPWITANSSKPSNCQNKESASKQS

HCT-116 [10] = test: Ratio of taxol IC50 to compound IC50 for human HCT116 cells; format: functional
HCT-116 [11] = test: Induction of apoptosis in human HCT116 cells at 200 nM after 24 hrs by FACS analysis relative to control; format: functional
Aurora kinase A = target: T3, Aurora kinase A (Homo sapiens, UniProt O14965); test: Inhibition of human full length Aurora A by Z'-LYTE assay
T3 sequence (O14965 whole entry): T2 sequence (whole entry)

[12] = target: Serine/threonine-protein kinase B-raf (Homo sapiens) (UniProt P15056); test: Inhibition of BRAF (unknown origin) at 1 ug/ml relative to control
[13] = Antiproliferative activity against human SMMC7721 cells after 72 hrs by MTT assay; format: functional, cell-based; conditions: SMMC-7721, 72 h; procedure, shortened: as §1
[14] = target: Dual specificity mitogen-activated protein kinase kinase 1 (Homo sapiens) (UniProt Q02750); test: Inhibition of MEK1 (unknown origin) at 1 ug/ml relative to control
[15] = target: T4, Serine/threonine-protein kinase Chk1 (Homo sapiens) (UniProt O14757); test: Inhibition of CHK1 (unknown origin) at 1 ug/ml relative to control
T4 sequence (whole entry): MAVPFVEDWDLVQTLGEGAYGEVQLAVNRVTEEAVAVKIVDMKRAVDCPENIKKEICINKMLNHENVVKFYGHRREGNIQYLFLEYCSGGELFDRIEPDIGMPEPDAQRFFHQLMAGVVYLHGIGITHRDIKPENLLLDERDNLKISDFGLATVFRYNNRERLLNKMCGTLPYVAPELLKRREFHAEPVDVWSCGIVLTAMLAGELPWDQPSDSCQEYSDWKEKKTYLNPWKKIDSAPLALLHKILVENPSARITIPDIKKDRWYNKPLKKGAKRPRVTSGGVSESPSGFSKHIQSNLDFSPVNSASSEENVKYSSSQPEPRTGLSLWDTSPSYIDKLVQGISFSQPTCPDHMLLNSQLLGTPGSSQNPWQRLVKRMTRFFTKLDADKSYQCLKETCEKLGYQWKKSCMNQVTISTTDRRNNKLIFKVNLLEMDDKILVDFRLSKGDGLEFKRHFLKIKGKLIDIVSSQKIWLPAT
Procedure, shortened: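 Fixed-concentration screen at 1 µg/mL using the luminescent ADP-Glo assay.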

[16] = Antiproliferative activity against human HCT116 cells after 72 hrs by MTT assay; format: functional, cell-based; conditions: HCT-116, 72 h; procedure, shortened: as §1
[17] = target: Cell division cycle 7-related protein kinase (Homo sapiens) (UniProt O00311); test: Inhibition of CDC7 (unknown origin)
Chain of Cell division cycle 7-related protein kinase (Homo sapiens) (O00311 whole entry, looked up): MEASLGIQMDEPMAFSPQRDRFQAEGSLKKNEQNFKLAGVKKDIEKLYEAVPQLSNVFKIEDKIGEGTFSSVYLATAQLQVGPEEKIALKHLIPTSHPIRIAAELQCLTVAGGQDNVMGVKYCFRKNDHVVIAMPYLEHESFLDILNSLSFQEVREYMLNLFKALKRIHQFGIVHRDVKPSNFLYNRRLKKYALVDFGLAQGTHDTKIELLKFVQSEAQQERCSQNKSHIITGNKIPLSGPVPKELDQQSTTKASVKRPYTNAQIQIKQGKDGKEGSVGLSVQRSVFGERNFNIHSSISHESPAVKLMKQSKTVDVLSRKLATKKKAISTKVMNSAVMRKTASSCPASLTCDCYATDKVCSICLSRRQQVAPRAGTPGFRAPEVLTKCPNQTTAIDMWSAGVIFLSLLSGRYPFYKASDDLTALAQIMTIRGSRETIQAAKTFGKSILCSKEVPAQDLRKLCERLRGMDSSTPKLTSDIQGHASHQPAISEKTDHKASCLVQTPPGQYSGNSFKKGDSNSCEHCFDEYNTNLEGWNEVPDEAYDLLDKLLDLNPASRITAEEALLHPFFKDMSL

Chain of Dual specificity mitogen-activated protein kinase kinase 1 (Homo sapiens) (Q02750 whole entry): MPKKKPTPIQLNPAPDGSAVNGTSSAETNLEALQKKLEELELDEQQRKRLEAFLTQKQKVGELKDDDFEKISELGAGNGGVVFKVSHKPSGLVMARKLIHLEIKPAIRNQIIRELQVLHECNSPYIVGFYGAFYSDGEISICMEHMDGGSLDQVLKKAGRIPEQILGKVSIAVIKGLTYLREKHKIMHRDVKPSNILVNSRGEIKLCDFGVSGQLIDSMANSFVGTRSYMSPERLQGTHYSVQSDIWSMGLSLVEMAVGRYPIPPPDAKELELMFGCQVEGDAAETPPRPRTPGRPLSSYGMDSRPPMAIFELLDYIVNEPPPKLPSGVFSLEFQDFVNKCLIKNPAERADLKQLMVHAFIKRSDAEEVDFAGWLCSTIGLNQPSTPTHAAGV
Chain of Serine/threonine-protein kinase B-raf (Homo sapiens) (P15056 whole entry): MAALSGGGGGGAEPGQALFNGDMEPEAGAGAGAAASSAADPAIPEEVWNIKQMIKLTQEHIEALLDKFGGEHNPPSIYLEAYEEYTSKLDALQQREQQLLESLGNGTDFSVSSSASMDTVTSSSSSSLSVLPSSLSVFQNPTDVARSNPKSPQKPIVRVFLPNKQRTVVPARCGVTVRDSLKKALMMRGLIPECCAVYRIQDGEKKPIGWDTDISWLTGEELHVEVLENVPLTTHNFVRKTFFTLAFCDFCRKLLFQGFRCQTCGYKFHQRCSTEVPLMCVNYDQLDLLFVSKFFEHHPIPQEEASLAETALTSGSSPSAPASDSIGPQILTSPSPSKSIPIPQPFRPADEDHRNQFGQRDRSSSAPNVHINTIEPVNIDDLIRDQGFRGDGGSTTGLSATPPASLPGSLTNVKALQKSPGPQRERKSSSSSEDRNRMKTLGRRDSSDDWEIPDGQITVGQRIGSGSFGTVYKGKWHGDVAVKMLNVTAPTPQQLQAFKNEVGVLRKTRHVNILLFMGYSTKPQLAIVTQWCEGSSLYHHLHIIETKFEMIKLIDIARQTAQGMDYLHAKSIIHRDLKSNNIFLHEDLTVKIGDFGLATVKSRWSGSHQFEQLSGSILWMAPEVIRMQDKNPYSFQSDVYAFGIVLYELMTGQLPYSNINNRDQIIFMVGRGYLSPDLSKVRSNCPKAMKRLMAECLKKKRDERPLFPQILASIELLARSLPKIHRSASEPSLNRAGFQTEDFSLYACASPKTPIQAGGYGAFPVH
Chain of Glycogen synthase kinase-3 beta (Homo sapiens) (P49841 whole entry, looked up): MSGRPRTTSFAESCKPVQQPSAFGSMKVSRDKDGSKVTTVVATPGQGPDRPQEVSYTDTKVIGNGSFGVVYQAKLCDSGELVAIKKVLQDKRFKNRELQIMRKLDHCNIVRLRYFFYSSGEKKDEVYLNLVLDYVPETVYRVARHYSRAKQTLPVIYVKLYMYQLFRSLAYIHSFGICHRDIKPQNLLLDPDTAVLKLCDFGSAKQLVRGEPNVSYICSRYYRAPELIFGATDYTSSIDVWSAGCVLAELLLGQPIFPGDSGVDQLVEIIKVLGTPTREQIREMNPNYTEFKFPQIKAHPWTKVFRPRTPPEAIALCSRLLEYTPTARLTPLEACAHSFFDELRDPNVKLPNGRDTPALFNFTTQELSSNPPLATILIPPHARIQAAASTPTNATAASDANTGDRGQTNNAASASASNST

| inhibition [1] [%] | inhibition [2] [%] | IC50 (A549) [nM] | IC50 (KB) [nM] | Papp A→B [6] [×10⁻⁶ cm/s] | inhibition [7] [%] | inhibition [8] [%] | inhibition [9] [%] | IC50 (Aurora kinase A) [nM] | inhibition [12] [%] | inhibition [14] [%] | inhibition [15] [%] | IC50 [17] [nM] | Compound | Activity [3] | IC50 [4] [nM] | Activity [5] | Ratio IC50 (HCT-116 [10]) | Activity (HCT-116 [11]) [%] | IC50 [13] [nM] | IC50 [16] [nM] |
| --- | --- | --- | --- | --- | --- | --- | --- | --- | --- | --- | --- | --- | --- | --- | --- | --- | --- | --- | --- | --- |
| 0.55 | 0.62 | 1430 | 32 | 6.07 | 13.8 | 19.3 | 75.4 | 519 | 16.4 | 6.64 | 20.5 |  | CN(C(=O)Nc1ccccc1)c1ccc2[nH]c(-c3n[nH]c4ccccc34)cc2n1 | Dose-dependent effect | 8.3 | Active | 3 | 25.4 | 280 | 1.3 |
|  |  |  |  |  |  |  |  |  |  |  |  | 11 | N#Cc1ccc2c(-c3cc4cc(CN5CCOCC5)ccc4[nH]3)n[nH]c2c1 |  |  |  |  |  |  |  |
